This note sets out measurements from ChEMBL document CHEMBL1135628, “Potent and long-acting corticotropin releasing factor (CRF) receptor 2 selective peptide competitive antagonists” (J Med Chem, 2002).

Assay [1] addresses T1, Corticotropin-releasing factor receptor 1 (Homo sapiens, UniProt P34998).
T1 sequence (P34998 whole entry): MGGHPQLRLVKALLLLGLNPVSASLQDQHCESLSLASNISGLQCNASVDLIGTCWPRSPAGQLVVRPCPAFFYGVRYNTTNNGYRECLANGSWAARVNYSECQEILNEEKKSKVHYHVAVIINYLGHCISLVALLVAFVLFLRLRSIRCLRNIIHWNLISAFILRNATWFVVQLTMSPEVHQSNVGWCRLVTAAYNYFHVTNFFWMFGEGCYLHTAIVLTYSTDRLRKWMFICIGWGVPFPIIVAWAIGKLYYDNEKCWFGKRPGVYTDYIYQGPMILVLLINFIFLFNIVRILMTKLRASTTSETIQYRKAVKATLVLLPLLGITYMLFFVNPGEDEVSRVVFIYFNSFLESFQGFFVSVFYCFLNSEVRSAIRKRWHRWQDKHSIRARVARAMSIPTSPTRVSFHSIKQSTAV
Kind of assay: Inhibition of recombinant corticotropin releasing factor receptor 1 assayed using nonselective [125I]-labeled agonist [Tyr0,Glu1,Nle17]-sauvagine. In outline: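 Crude plasma membranes from stable CHO lines expressing hCRF1 or mCRF2β, stored in 10% sucrose at -80 °C. Incubated 90 min at room temperature, then washed and filtered. IC50 taken from one representative assay, repeated at least twice.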

In assay [2] the target is Corticotropin-releasing factor receptor 2 (Mus musculus) (UniProt Q60748). Kind of assay: Inhibition of recombinant mouse corticotropin releasing factor receptor 2 beta (CRF2beta) assayed using nonselective [125I]-labeled agonist [Tyr0,Glu1,Nle17]-sauvagine as radioligand.

Structures are written as SMILES.

Chain of Corticotropin-releasing factor receptor 2 (Mus musculus) (Q60748 whole entry, looked up): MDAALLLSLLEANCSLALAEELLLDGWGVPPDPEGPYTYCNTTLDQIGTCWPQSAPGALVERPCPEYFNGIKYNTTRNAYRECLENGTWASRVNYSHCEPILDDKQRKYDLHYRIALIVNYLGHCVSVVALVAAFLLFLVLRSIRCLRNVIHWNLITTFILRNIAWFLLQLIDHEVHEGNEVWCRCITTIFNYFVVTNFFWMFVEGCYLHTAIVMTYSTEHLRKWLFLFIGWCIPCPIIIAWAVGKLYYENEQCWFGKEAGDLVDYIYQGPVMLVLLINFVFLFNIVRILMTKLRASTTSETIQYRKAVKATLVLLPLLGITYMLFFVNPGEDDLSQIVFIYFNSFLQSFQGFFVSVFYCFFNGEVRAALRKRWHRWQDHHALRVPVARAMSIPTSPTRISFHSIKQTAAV

Consider `CCCC[C@H](NC(=O)[C@H](CCCCN)NC(=O)[C@H](CCCN=C(N)N)NC(=O)[C@H](CC(C)C)NC(=O)[C@](C)(CC(C)C)NC(=O)[C@H](Cc1c[nH]cn1)NC(=O)[C@@H](Cc1ccccc1)NC(=O)[C@H](CO)NC(=O)[C@H](CC(C)C)NC(=O)[C@H](CC(=O)O)NC(C)=O)C(=O)N[C@H](C(=O)N[C@@H](CCC(=O)O)C(=O)N[C@H](C(=O)N[C@@H](CCC(=O)O)C(=O)N[C@@H](CCCCN)C(=O)N[C@@H](CCC(N)=O)C(=O)N[C@@H](CCC(=O)O)C(=O)N[C@@H](CCCCN)C(=O)N[C@@H](CCC(=O)O)C(=O)N[C@@H](CCCCN)C(=O)N[C@@H](CCC(N)=O)C(=O)N[C@@H](CCC(N)=O)C(=O)N[C@@H](C)C(=O)N[C@@H](C)C(=O)N[C@@H](CC(N)=O)C(=O)N[C@@H](CC(N)=O)C(=O)N[C@@H](CCCN=C(N)N)C(=O)N[C@@H](CC(C)C)C(=O)N[C@@H](CC(C)C)C(=O)N[C@@H](CC(C)C)C(=O)N[C@@H](CC(=O)O)C(=O)N[C@@](C)(CC(C)C)C(=O)N[C@H](C(N)=O)[C@@H](C)CC)[C@@H](C)CC)[C@@H](C)CC`, for which the IC50 was 18.4 nM in assay [1] and 0.42 nM in assay [2].
For `CCCC[C@H](NC(=O)[C@H](CCCCN)NC(=O)[C@H](CCCN=C(N)N)NC(=O)[C@H](CC(C)C)NC(=O)[C@](C)(CC(C)C)NC(=O)[C@H](Cc1c[nH]cn1)NC(=O)[C@@H](Cc1ccccc1)NC(=O)[C@H](CO)NC(=O)[C@H](CC(C)C)NC(=O)[C@H](CC(=O)O)NC(C)=O)C(=O)N[C@H](C(=O)N[C@@H](CCC(=O)O)C(=O)N[C@H](C(=O)N[C@@H](CCC(=O)O)C(=O)N[C@@H](CCCCN)C(=O)N[C@@H](CCC(N)=O)C(=O)N[C@@H](CCC(=O)O)C(=O)N[C@@H](CCCCN)C(=O)N[C@@H](CCC(=O)O)C(=O)N[C@@H](CCCCN)C(=O)N[C@H]1CCC(=O)NCCCC[C@@H](C(=O)N[C@@H](CC(N)=O)C(=O)N[C@@H](CC(N)=O)C(=O)N[C@@H](CCCN=C(N)N)C(=O)N[C@@H](CC(C)C)C(=O)N[C@@H](CC(C)C)C(=O)N[C@@H](CC(C)C)C(=O)N[C@@H](CC(=O)O)C(=O)N[C@@](C)(CC(C)C)C(=O)N[C@H](C(N)=O)[C@@H](C)CC)NC(=O)[C@H](C)NC(=O)[C@H](CCC(N)=O)NC1=O)[C@@H](C)CC)[C@@H](C)CC` the same measures were 7.7 nM and 0.57 nM.
As to `CCCC[C@H](NC(=O)[C@H](CCCCN)NC(=O)[C@H](CCCN=C(N)N)NC(=O)[C@H](CC(C)C)NC(=O)[C@](C)(CC(C)C)NC(=O)[C@H](Cc1c[nH]cn1)NC(=O)[C@@H](Cc1ccccc1)NC(=O)[C@H](CO)NC(=O)[C@H](CC(C)C)NC(=O)[C@H](CC(=O)O)NC(C)=O)C(=O)N[C@H](C(=O)N[C@@H](CCC(=O)O)C(=O)N[C@H](C(=O)N[C@@H](CCC(=O)O)C(=O)N[C@@H](CCCCN)C(=O)N[C@@H](CCC(N)=O)C(=O)N[C@@H](CCC(=O)O)C(=O)N[C@@H](CCCCN)C(=O)N[C@@H](CCC(=O)O)C(=O)N[C@H]1CCC(=O)NCCCC[C@@H](C(=O)N[C@@H](C)C(=O)N[C@@H](CC(N)=O)C(=O)N[C@@H](CC(N)=O)C(=O)N[C@@H](CCCN=C(N)N)C(=O)N[C@@H](CC(C)C)C(=O)N[C@@H](CC(C)C)C(=O)N[C@@H](CC(C)C)C(=O)N[C@@H](CC(=O)O)C(=O)N[C@@](C)(CC(C)C)C(=O)N[C@H](C(N)=O)[C@@H](C)CC)NC(=O)[C@H](CCC(N)=O)NC(=O)[C@H](CCC(N)=O)NC1=O)[C@@H](C)CC)[C@@H](C)CC`, the 50% inhibitory concentration (IC50) in assay [1] turned out to be 45 nM; in assay [2], 1.3 nM.
Turning to `CCCC[C@H](NC(=O)[C@H](CCCCN)NC(=O)[C@H](CCCN=C(N)N)NC(=O)[C@H](CC(C)C)NC(=O)[C@](C)(CC(C)C)NC(=O)[C@H](Cc1c[nH]cn1)NC(=O)[C@@H](Cc1ccccc1)NC(=O)[C@H](CO)NC(=O)[C@H](CC(C)C)NC(=O)[C@H](CC(=O)O)NC(C)=O)C(=O)N[C@H](C(=O)N[C@@H](CCC(=O)O)C(=O)N[C@H](C(=O)N[C@@H](CCC(=O)O)C(=O)N[C@@H](CCCCN)C(=O)N[C@@H](CCC(N)=O)C(=O)N[C@@H](CCC(=O)O)C(=O)N[C@@H](CCCCN)C(=O)N[C@@H](CCC(=O)O)C(=O)N[C@@H](CCCCN)C(=O)N[C@@H](CCC(N)=O)C(=O)N[C@@H](CCC(N)=O)C(=O)N[C@@H](C)C(=O)N[C@@H](C)C(=O)N[C@@H](CC(N)=O)C(=O)N[C@@H](CC(N)=O)C(=O)N[C@H]1CCC(=O)NCCCC[C@@H](C(=O)N[C@@H](CC(=O)O)C(=O)N[C@@](C)(CC(C)C)C(=O)N[C@H](C(N)=O)[C@@H](C)CC)NC(=O)[C@H](CC(C)C)NC(=O)[C@H](CC(C)C)NC1=O)[C@@H](C)CC)[C@@H](C)CC`, the IC50 in assay [1] was greater than 100 nM; in assay [2], 17.8 nM.
`CCCC[C@H](NC(=O)[C@H](CCCCN)NC(=O)[C@H](CCCN=C(N)N)NC(=O)[C@H](CC(C)C)NC(=O)[C@](C)(CC(C)C)NC(=O)[C@H](Cc1c[nH]cn1)NC(=O)[C@@H](Cc1ccccc1)NC(=O)[C@H](CO)NC(=O)[C@H](CC(C)C)NC(=O)[C@H](CC(=O)O)NC(C)=O)C(=O)N[C@H](C(=O)N[C@@H](CCC(=O)O)C(=O)N[C@H](C(=O)N[C@@H](CCC(=O)O)C(=O)N[C@@H](CCCCN)C(=O)N[C@@H](CCC(N)=O)C(=O)N[C@@H](CCC(=O)O)C(=O)N[C@@H](CCCCN)C(=O)N[C@@H](CCC(=O)O)C(=O)N[C@@H](CCCCN)C(=O)N[C@@H](CCC(N)=O)C(=O)N[C@@H](CCC(N)=O)C(=O)N[C@@H](C)C(=O)N[C@@H](C)C(=O)N[C@@H](CC(N)=O)C(=O)N[C@H]1CCC(=O)NCCCC[C@@H](C(=O)N[C@@H](CC(C)C)C(=O)N[C@@H](CC(=O)O)C(=O)N[C@@](C)(CC(C)C)C(=O)N[C@H](C(N)=O)[C@@H](C)CC)NC(=O)[C@H](CC(C)C)NC(=O)[C@H](CCCN=C(N)N)NC1=O)[C@@H](C)CC)[C@@H](C)CC`: the IC50 in assay [1] and in assay [2] was greater than 100 nM each time.
With `CCCC[C@H](NC(=O)[C@H](CCCCN)NC(=O)[C@H](CCCN=C(N)N)NC(=O)[C@H](CC(C)C)NC(=O)[C@](C)(CC(C)C)NC(=O)[C@H](Cc1c[nH]cn1)NC(=O)[C@@H](Cc1ccccc1)NC(=O)[C@H](CO)NC(=O)[C@H](CC(C)C)NC(=O)[C@H](CC(=O)O)NC(C)=O)C(=O)N[C@H](C(=O)N[C@@H](CCC(=O)O)C(=O)N[C@H](C(=O)N[C@@H](CCC(=O)O)C(=O)N[C@@H](CCCCN)C(=O)N[C@@H](CCC(N)=O)C(=O)N[C@@H](CCC(=O)O)C(=O)N[C@@H](CCCCN)C(=O)N[C@@H](CCC(=O)O)C(=O)N[C@@H](CCCCN)C(=O)N[C@@H](CCC(N)=O)C(=O)N[C@H]1CCC(=O)NCCCC[C@@H](C(=O)N[C@@H](CC(N)=O)C(=O)N[C@@H](CCCN=C(N)N)C(=O)N[C@@H](CC(C)C)C(=O)N[C@@H](CC(C)C)C(=O)N[C@@H](CC(C)C)C(=O)N[C@@H](CC(=O)O)C(=O)N[C@@](C)(CC(C)C)C(=O)N[C@H](C(N)=O)[C@@H](C)CC)NC(=O)[C@H](C)NC(=O)[C@H](C)NC1=O)[C@@H](C)CC)[C@@H](C)CC`, the half-maximal inhibitory concentration (IC50) worked out at 0.24 nM in assay [1] and 1.2 nM in assay [2].

In general, IC50 refers to the concentration that inhibits the measured activity by half.
